The results in this text go back to ChEMBL document CHEMBL1147044, “Design of helical, oligomeric HIV-1 fusion inhibitor peptides with potent activity against enfuvirtide-resistant virus” (Proc Natl Acad Sci U S A, 2007).

Some results are limits rather than exact numbers.

A short description of data set [1]: Clearance in cynomolgus monkey at 1 to 2 mg/kg, iv. Format: ADME, organism-based, Macaca fascicularis. Also on record: dose 1-2 mg/kg, route intravenous. Conditions: in vivo. In short, it runs like this:
(§1)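 Male cynomolgus monkeys received a single i.v. dose of about 1–2 mg/kg in isotonic phosphate-mannitol vehicle, given as cassettes (typically n ≤ 8). Plasma was protein-precipitated with 0.5% formic acid in acetonitrile and peptide measured by reversed-phase HPLC. Parameters were fitted with mono- or biexponential models.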

Data set [2] is described as follows: Half life in cynomolgus monkey at 1 to 2 mg/kg, iv. Format: ADME, organism-based, Macaca fascicularis. The arrangement: dose 1-2 mg/kg, route intravenous. As to conditions: in vivo. In short, it runs like this:
as §1

Data set [3] deals with Human immunodeficiency virus 1. Kind of data set: Antiviral activity against HIV1 3B infected in human PBMCs by reverse transcriptase assay. The format is functional, organism-based. Conditions: Human immunodeficiency virus 1, 3B. In short, it runs like this: (§2)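 CD8-depleted activated PBMC targets infected at high MOI by spinoculation; infected cells incubated with uninfected targets at 2 × 10⁵ cells per well with serially diluted peptide for 9 days. Fresh compound added and samples taken every 2–3 days. Replication read by reverse transcriptase assay; IC50 from reduction in RT signal relative to infected untreated wells.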

The test system of data set [4] is Human immunodeficiency virus 1. The data set is described as follows: Antiviral activity against HIV1 098 isolate infected in human PBMCs by reverse transcriptase assay. Format: functional, organism-based. In short, it runs like this:
as §2

Data set [5] deals with Human immunodeficiency virus 1. Kind of data set: Antiviral activity against HIV1 098-T20 isolate infected in human PBMCs by reverse transcriptase assay. Format: functional, organism-based. In short, it runs like this:
as §2

In data set [6] the test system is Human immunodeficiency virus 1. The data set is described as follows: Antiviral activity against HIV1 098-T1249 isolate infected in human PBMCs by reverse transcriptase assay. Format: functional, organism-based. In short, it runs like this:
as §2

For data set [7], the system named is Human immunodeficiency virus 1. Kind of data set: Antiviral activity against HIV1 098-T651 isolate infected in human PBMCs by reverse transcriptase assay. Format: functional, organism-based. The method in brief:
as §2

Data set [8] concerns Human immunodeficiency virus 1. The data set is described as follows: Binding affinity to HIV1 gp41 heptad repeat 1 region assessed as thermal stability of HR1/HR2 peptide bundle complex at 1 uM in presence of 8M urea.

A word on the clearance: it is the volume of plasma or blood freed of the substance per unit of time. The term half-life denotes the time in which the quantity being followed falls by half. What is called IC50 is the concentration that inhibits the measured activity by half. The compound “H-TTWEAWDRAIAEYAARIEALIRALQELQEKNEAILREL-OH” had a clearance in data set [1] of 0.15 mL/min/kg. In data set [2], this compound showed a half-life of 9.6 h. Further, the IC50 in data set [3] was 0.065 µg/mL; in data set [4], 0.118 µg/mL; in data set [5] it was 0.154 µg/mL; in data set [6], 0.192 µg/mL; in data set [7] it was above 20 µg/mL.
With “H-MTWMAWDRAIANYAALIHALIEAAQNQQEKNEAALLEL-OH”, the half-maximal inhibitory concentration (IC50) in data set [3] is 0.061 µg/mL; in data set [4], 0.079 µg/mL; in data set [5] it was 0.079 µg/mL; in data set [6], 0.12 µg/mL; in data set [7], 0.25 µg/mL.
The compound “H-TTWEAWDRAIAEYAARIEALIRAAQEQQEKNEAILREL-OH” gave a clearance in data set [1] of 1.1 mL/min/kg. In data set [2], this compound showed a half-life of 3.4 h. For the same compound, the IC50 in data set [3] was determined as 0.007 µg/mL; in data set [4], 0.021 µg/mL; in data set [5], 0.034 µg/mL; in data set [6], 0.024 µg/mL; in data set [7] it was 0.039 µg/mL.
On to “H-TTWEAWDRAIAEYAARIEALIRAAQELQEKLEAALREL-OH”, for which, in data set [1], the clearance is 0.0333 mL/min/kg. The same compound showed a half-life in data set [2] of 30.8 h. Moreover, the IC50 worked out at 0.172 µg/mL in data set [3]; 0.6 µg/mL in data set [4]; 0.416 µg/mL in data set [5]; 0.555 µg/mL in data set [6]; 0.987 µg/mL in data set [7]. In addition, the Tm in data set [8] is 92 °C.
Regarding “H-TTWEAWDRAIAEYAARIEALIRALQEQQEKNEAALREL-OH”, the clearance in data set [1] is 0.167 mL/min/kg. In data set [2], this compound gave a half-life of 15.2 h. Moreover, the IC50 turned out to be 0.011 µg/mL in data set [3]; 0.035 µg/mL in data set [4]; 0.028 µg/mL in data set [5]; 0.035 µg/mL in data set [6]; 0.05 µg/mL in data set [7].
For the compound “H-TTWEEWDREINEYTSRIESLIRESQEQQEKNEQELREL-OH”, the IC50 worked out at 0.012 µg/mL in data set [3]; 0.021 µg/mL in data set [4]; 0.056 µg/mL in data set [5]; 0.037 µg/mL in data set [6]; 0.167 µg/mL in data set [7]. The Tm in data set [8] is 80 °C.
“H-TTWEAWDRAIAEYAARIEALIRALQELQEKLEAILREL-OH” gave a clearance in data set [1] of 0.05 mL/min/kg. Further, the half-life in data set [2] was 35.4 h. The IC50 was 3.16 µg/mL in data set [3]; above 20 µg/mL in data set [4]; above 20 µg/mL in data set [5]; above 20 µg/mL in data set [6]; above 20 µg/mL in data set [7].
With `CC[C@H](C)[C@H](NC(=O)[C@H](C)NC(=O)[C@H](CCCNC(=N)N)NC(=O)[C@H](CC(=O)O)NC(=O)[C@H](Cc1c[nH]c2ccccc12)NC(=O)[C@H](C)NC(=O)[C@H](CCC(=O)O)NC(=O)[C@H](Cc1c[nH]c2ccccc12)NC(=O)[C@@H](NC(=O)[C@@H](N)[C@@H](C)O)[C@@H](C)O)C(=O)N[C@@H](C)C(=O)N[C@@H](CCC(=O)O)C(=O)N[C@@H](Cc1ccc(O)cc1)C(=O)N[C@@H](C)C(=O)N[C@@H](C)C(=O)N[C@@H](CCCNC(=N)N)C(=O)N[C@H](C(=O)N[C@@H](CCC(=O)O)C(=O)N[C@@H](C)C(=O)N[C@@H](CC(C)C)C(=O)N[C@H](C(=O)N[C@@H](CCCNC(=N)N)C(=O)N[C@@H](C)C(=O)N[C@@H](CC(C)C)C(=O)N[C@@H](CCC(N)=O)C(=O)N[C@@H](CCC(=O)O)C(=O)N[C@@H](CC(C)C)C(=O)N[C@@H](CCC(N)=O)C(=O)N[C@@H](CCC(=O)O)C(=O)N[C@@H](CCCCN)C(=O)N[C@@H](CC(N)=O)C(=O)N[C@@H](CCC(N)=O)C(=O)N[C@@H](C)C(=O)N[C@H](C(=O)N[C@@H](CC(C)C)C(=O)N[C@@H](CCCNC(=N)N)C(=O)N[C@@H](CCC(=O)O)C(=O)N[C@@H](CC(C)C)C(=O)O)[C@@H](C)CC)[C@@H](C)CC)[C@@H](C)CC`, the Tm in data set [8] is 84 °C.
In data set [1], “H-MTWEAWDRAIAEYAARIEALIRAAQEQQEKNEAALREL-OH” gave a clearance of 0.533 mL/min/kg. In data set [2], this compound gave a half-life of 5.1 h. Also, the IC50 in data set [3] was 0.007 µg/mL; in data set [4], 0.026 µg/mL; in data set [5] it was 0.033 µg/mL; in data set [6], 0.014 µg/mL; in data set [7], 0.021 µg/mL.
